{
  "source": "ChEMBL document CHEMBL1124765",
  "about": "“Synthesis and biological properties of novel phosphotriesters: a new approach to the introduction of biologically active nucleotides into cells” (J Med Chem, 1990)",
  "key": {"[1]": {"experiment": "pKa value was determined", "assay_type": "physicochemical"}, "Mus musculus [2]": {"species": "Mus musculus", "experiment": "Mean time survival (MTS) of the mice at the end of 28 or 49 days.", "assay_type": "functional", "summary_of_the_method": "(§1)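 Inocula were TK⁻ HSV-1 at 10⁶ CCID50/0.05 mL or HSV-1 KOS at 10^4.7 PFU/0.05 mL. Test formulations in DMSO were applied topically four times daily for 5 days, starting at infection. Skin lesions, hind-leg paralysis and death were recorded daily for 28 (KOS) or 49 (TK⁻) days, with five mice per group.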"}, "Mus musculus [3]": {"system": "Mus musculus", "experiment": "Topical treatment of intracutaneous TK- herpes simplex virus type 1 of strain VMW 1837 infection of Nu/nu mice for mean day of appearance of skin lesions and/or paralysis of the hind legs at 0.3% concentration (v/v in DMSO)", "assay_type": "functional", "summary_of_the_method": "as §1"}, "Mus musculus [4]": {"system": "Mus musculus", "experiment": "Topical treatment of intracutaneous TK- herpes simplex virus type 1 of strain VMW 1837 infection of Nu/nu mice for mean day of appearance of skin lesions and/or paralysis of the hind legs at 1% concentration (v/v in DMSO)", "assay_type": "functional", "summary_of_the_method": "as §1"}, "Mus musculus [5]": {"system": "Mus musculus", "experiment": "Topical treatment of intracutaneous TK- herpes simplex virus type 1 of strain VMW 1837 infection of Nu/nu mice for mean day of appearance of skin lesions and/or paralysis of the hind legs at 3% concentration (v/v in DMSO)", "assay_type": "functional", "summary_of_the_method": "as §1"}, "Oryctolagus cuniculus": {"species": "Oryctolagus cuniculus", "experiment": "Evaluated for the minimum cytotoxic concentration (MCC) upon preincubation of rabbit kidney cells in medium containing 10% fetal calf serum at 37 degree Celsius for 24 hr", "assay_type": "functional", "summary_of_the_method": "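Primary rabbit kidney cell cultures were exposed to compounds, some preincubated 24 h at 37 °C in medium with 10% fetal calf serum. The minimum cytotoxic concentration was the level causing a microscopically detectable change in normal cell morphology.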"}, "Human alphaherpesvirus 1 [6]": {"system": "Human alphaherpesvirus 1", "experiment": "Evaluated for the minimum inhibitory concentration (MIC) in primary rabbit kidney (PRK) by 50% against TK- herpes simplex virus type 1 (TK- HSV-1) with strain VMW 1837", "assay_type": "functional", "summary_of_the_method": "(§2)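 Confluent primary rabbit kidney cell monolayers were infected with 100 CCID50 of virus. After 1 h adsorption, residual virus was removed and cells were incubated with serial compound concentrations. Cytopathogenicity was scored once it reached completion in untreated infected controls. The endpoint was the concentration reducing virus-induced cytopathogenicity by 50%.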"}, "Human alphaherpesvirus 1 [7]": {"system": "Human alphaherpesvirus 1", "experiment": "(§3) Evaluated for the minimum inhibitory concentration (MIC) in primary rabbit kidney (PRK), by 50% upon preincubation in medium containing 10% fetal calf serum at 37 degree Celsius for 24 hr against TK- herpes simplex virus type 1 (TK- HSV-1) with s", "assay_type": "functional", "summary_of_the_method": "(§4)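 Compounds were preincubated in medium with 10% fetal calf serum for 24 h at 37 °C before addition to the cells. Confluent primary rabbit kidney monolayers were infected with 100 CCID50 of virus and adsorbed for 1 h. Residual virus was removed and cells were incubated with varying compound concentrations. The endpoint was 50% reduction of cytopathogenicity, read when infected controls reached full CPE.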"}, "Human alphaherpesvirus 1 [8]": {"system": "Human alphaherpesvirus 1", "experiment": "Evaluated for the minimum inhibitory concentration (MIC) in primary rabbit kidney (PRK), by 50% against TK- herpes simplex virus type 1 (TK- HSV-1) with strain B2006", "assay_type": "functional", "summary_of_the_method": "as §2"}, "Human alphaherpesvirus 1 [9]": {"system": "Human alphaherpesvirus 1", "experiment": "as §3", "assay_type": "functional", "summary_of_the_method": "as §4", "remark": "listed apart in the source"}, "Vaccinia virus [10]": {"system": "Vaccinia virus", "experiment": "Evaluated for the minimum inhibitory concentration (MIC) in primary rabbit kidney (PRK), by 50% upon preincubation in medium containing 10% fetal calf serum at 37 degree Celsius for 24 hr against Vaccinia virus", "assay_type": "functional", "details": "Orthopoxvirus vaccinia", "summary_of_the_method": "as §4"}, "[11]": {"system": "Vesicular stomatitis virus", "experiment": "Evaluated for the minimum inhibitory concentration (MIC) in primary rabbit kidney (PRK) by 50% against Vesicular stomatitis virus", "assay_type": "functional", "summary_of_the_method": "as §2"}, "Human alphaherpesvirus 1 [12]": {"system": "Human alphaherpesvirus 1", "experiment": "Evaluated for the minimum inhibitory concentration (MIC) in primary rabbit kidney (PRK) by 50% upon preincubation in medium containing 10% fetal calf serum at 37 degree Celsius for 24 hr against herpes simplex virus type-1 (HSV-1) with strain F", "assay_type": "functional", "summary_of_the_method": "as §4"}, "Human alphaherpesvirus 1 [13]": {"system": "Human alphaherpesvirus 1", "experiment": "Evaluated for the minimum inhibitory concentration (MIC) in primary rabbit kidney (PRK) by 50% upon preincubation in medium containing 10% fetal calf serum at 37 degree Celsius for 24 hr against herpes simplex virus type-1 (HSV-1) with strain KOS", "assay_type": "functional", "summary_of_the_method": "as §4"}, "Human alphaherpesvirus 1 [14]": {"system": "Human alphaherpesvirus 1", "experiment": "Evaluated for the minimum inhibitory concentration (MIC) in primary rabbit kidney (PRK), by 50% upon preincubation in medium containing 10% fetal calf serum at 37 degree Centigrade for 24 hr against herpes simplex virus type-1 (HSV-1) with strain Mc", "assay_type": "functional", "summary_of_the_method": "as §4"}, "Vaccinia virus [15]": {"system": "Vaccinia virus", "experiment": "Evaluated for the minimum inhibitory concentration (MIC) in primary rabbit kidney (PRK) by 50% against Vaccinia virus", "assay_type": "functional", "details": "Orthopoxvirus vaccinia", "summary_of_the_method": "as §2"}, "Human alphaherpesvirus 2 [16]": {"system": "Human alphaherpesvirus 2", "experiment": "Evaluated for the minimum inhibitory concentration (MIC) in primary rabbit kidney (PRK), by 50% upon pre-incubation in medium containing 10% fetal calf serum at 37 degree Centigrade for 24 hr against herpes simplex virus type-2 (HSV-2) with strains 1", "assay_type": "functional", "summary_of_the_method": "as §4"}, "Human alphaherpesvirus 2 [17]": {"system": "Human alphaherpesvirus 2", "experiment": "Evaluated for the minimum inhibitory concentration (MIC) in primary rabbit kidney (PRK), by 50% upon preincubation in medium containing 10% fetal calf serum at 37 degree Celsius for 24 hr against herpes simplex virus type-2 (HSV-2) with strains G", "assay_type": "functional", "summary_of_the_method": "as §4"}, "Human alphaherpesvirus 2 [18]": {"system": "Human alphaherpesvirus 2", "experiment": "Evaluated for the minimum inhibitory concentration (MIC) in primary rabbit kidney (PRK), by 50% upon pre-incubation in medium containing 10% fetal calf serum at 37 degree Centigrade for 24 hr against herpes simplex virus type-2 (HSV-2) with strains L", "assay_type": "functional", "summary_of_the_method": "as §4"}, "Human alphaherpesvirus 1 [19]": {"system": "Human alphaherpesvirus 1", "experiment": "Evaluated for the minimum inhibitory concentration (MIC) in primary rabbit kidney (PRK) by 50% against herpes simplex virus type-1 (HSV-1) with strains KOS", "assay_type": "functional", "summary_of_the_method": "(§5)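 Confluent primary rabbit kidney cell cultures infected with 100 CCID50 virus; after 1 h adsorption residual virus removed and cells incubated with varying compound concentrations. Cytopathogenicity scored when complete in infected untreated controls; MIC = concentration reducing virus-induced cytopathogenicity by 50%. Compounds tested as such or after preincubation in medium with 10% fetal calf serum, 24 h, 37 °C.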"}, "Human alphaherpesvirus 1 [20]": {"system": "Human alphaherpesvirus 1", "experiment": "Evaluated for the minimum inhibitory concentration (MIC) in primary rabbit kidney (PRK) by 50% against herpes simplex virus type-1 (HSV-1) with strains McIntyre", "assay_type": "functional", "summary_of_the_method": "as §5"}, "Human alphaherpesvirus 2 [21]": {"system": "Human alphaherpesvirus 2", "experiment": "Evaluated for the minimum inhibitory concentration (MIC) in primary rabbit kidney (PRK) by 50% against herpes simplex virus type-2 (HSV-2) with strains 196", "assay_type": "functional", "summary_of_the_method": "as §5"}, "Human alphaherpesvirus 2 [22]": {"system": "Human alphaherpesvirus 2", "experiment": "Evaluated for the minimum inhibitory concentration (MIC) in primary rabbit kidney (PRK) by 50% against herpes simplex virus type-2 (HSV-2) with strains Lyons", "assay_type": "functional", "summary_of_the_method": "as §5"}, "[23]": {"system": "Vesicular stomatitis virus", "experiment": "Evaluated for the minimum inhibitory concentration (MIC) in primary rabbit kidney (PRK), by 50% upon preincubation in medium containing 10% fetal calf serum at 37 degree Celsius for 24 hr against vesicular stomatitis virus", "assay_type": "functional", "summary_of_the_method": "as §4"}, "Human alphaherpesvirus 1 [24]": {"system": "Human alphaherpesvirus 1", "experiment": "Evaluated for the minimum inhibitory concentration (MIC) in primary rabbit kidney (PRK) by 50% against herpes simplex virus type-1 (HSV-1) with strains F", "assay_type": "functional", "summary_of_the_method": "as §5"}},
  "note": "“And” between values parts separate entries of the source, which are not always exact repeats. Equal values may be shown once.",
  "data": [
    {"smiles": "CC(=O)O[C@H]1C[C@H](n2cc(C)c(=O)[nH]c2=O)O[C@@H]1COP(=O)(OC[C@H]1O[C@@H](n2cc(C)c(=O)[nH]c2=O)C[C@@H]1OC(C)=O)Oc1ccc(S(C)(=O)=O)cc1", "values": [
      {"measurement": "pKa", "setting": "[1]", "value": 7.83}
    ]},
    {"smiles": "CS(=O)(=O)c1ccc(OP(=O)(OCCOCn2cnc3c(O)nc(N)nc32)OCCOCn2cnc3c(O)nc(N)nc32)cc1", "values": [
      {"measurement": "MTS", "setting": "Mus musculus [2]", "value": "40.2 days and 40.6 days and 33.4 days"},
      {"measurement": "Mean day appearance of lesions", "setting": "Mus musculus [3]", "value": 17.6},
      {"measurement": "Mean day appearance of lesions", "setting": "Mus musculus [4]", "value": 23.6},
      {"measurement": "Mean day appearance of lesions", "setting": "Mus musculus [5]", "value": 29.7},
      {"measurement": "MCC", "setting": "Oryctolagus cuniculus", "value": 400, "unit": "µg/mL"},
      {"measurement": "MCC", "setting": "Oryctolagus cuniculus; Oryctolagus cuniculus, kidney, read-out: MCC", "value": 400, "unit": "µg/mL"},
      {"measurement": "MIC", "setting": "Human alphaherpesvirus 1 [6]", "value": 70, "unit": "µg/mL"},
      {"measurement": "MIC", "setting": "Human alphaherpesvirus 1 [7]", "value": 40, "unit": "µg/mL"},
      {"measurement": "MIC", "setting": "Human alphaherpesvirus 1 [8]", "value": 150, "unit": "µg/mL"},
      {"measurement": "MIC", "setting": "Human alphaherpesvirus 1 [9]", "value": 150, "unit": "µg/mL"},
      {"measurement": "MIC", "setting": "Vaccinia virus [10]", "value": "> 200", "unit": "µg/mL"},
      {"measurement": "MIC", "setting": "[11]", "value": "> 200", "unit": "µg/mL"},
      {"measurement": "MIC", "setting": "Human alphaherpesvirus 1 [12]", "value": 0.4, "unit": "µg/mL"},
      {"measurement": "MIC", "setting": "Human alphaherpesvirus 1 [13]", "value": 0.4, "unit": "µg/mL"},
      {"measurement": "MIC", "setting": "Human alphaherpesvirus 1 [14]", "value": 0.7, "unit": "µg/mL"},
      {"measurement": "MIC", "setting": "Vaccinia virus [15]", "value": "> 200", "unit": "µg/mL"},
      {"measurement": "MIC", "setting": "Human alphaherpesvirus 2 [16]", "value": 0.3, "unit": "µg/mL"},
      {"measurement": "MIC", "setting": "Human alphaherpesvirus 2 [17]", "value": 0.2, "unit": "µg/mL"},
      {"measurement": "MIC", "setting": "Human alphaherpesvirus 2 [18]", "value": 0.4, "unit": "µg/mL"},
      {"measurement": "MIC", "setting": "Human alphaherpesvirus 1 [19]", "value": 0.7, "unit": "µg/mL"},
      {"measurement": "MIC", "setting": "Human alphaherpesvirus 1 [20]", "value": 1, "unit": "µg/mL"},
      {"measurement": "MIC", "setting": "Human alphaherpesvirus 2 [21]", "value": 0.4, "unit": "µg/mL"},
      {"measurement": "MIC", "setting": "Human alphaherpesvirus 2 [22]", "value": 0.4, "unit": "µg/mL"},
      {"measurement": "MIC", "setting": "[23]", "value": "> 200", "unit": "µg/mL"},
      {"measurement": "MIC", "setting": "Human alphaherpesvirus 1 [24]", "value": 0.7, "unit": "µg/mL"}
    ]}
  ]
}
